Results gathered from unrelated publications.
Compare with care: the assays were run in different laboratories.

c1ccc(-c2nc(NCc3nc4ccccc4o3)c3ccccc3n2)nc1 — microsomal CLint (metabolic stability; human, liver microsomes): 47 µL/min/mg
OC[C@H]1O[C@@H](c2ccc(Cl)c(Cc3ccc(O[C@H]4CCOC4)cc3)c2)[C@H](O)[C@@H](O)[C@@H]1O — renal clearance (human, urine; oral, 10 mg, single dose): 24.5 mL/min
COc1cc(C(=O)NC2CCN(C)CC2)c(F)cc1Nc1ncc(C(F)(F)F)c(Oc2cccc3c2C(=O)N(C)C3)n1 — CL/F (human, plasma; oral, 25 mg, multiple doses, once daily, patients): 139 mL/min
Fc1ccc(Nc2c(-c3cccc(F)n3)nc3ccccn23)cc1 — hepatocyte CLint (metabolic stability; rat, hepatocytes): > 300 µL/min/10⁶ cells
c1cnc2ccc(Nc3nc(NC4CC4)c4nc[nH]c4n3)cc2c1 — CL/F (human, plasma; oral, 100 mg/m², patients): 585 mL/min
c1ccc(C2CCN(c3nc(-c4cnn5cccnc45)nc4ccccc34)C2)nc1 (stereo not shown) — microsomal CLint (metabolic stability; human, liver microsomes): 47 µL/min/mg
CN(c1ccc(F)cc1)c1c(-c2cccc(F)n2)nc2ccccn12 — hepatocyte CLint (metabolic stability; rat, hepatocytes): > 300 µL/min/10⁶ cells
Cc1ccc(C(=O)N(CCCN)[C@@H](c2oc3cc(Cl)ccc3c(=O)c2Cc2ccccc2)C(C)C)cc1 — clearance (human, plasma; intravenous, 2 mg/m², single dose, patients, infusion): 26.6 mL/min
COc1cccnc1-c1nc2ccccn2c1Nc1ccc(F)cc1 — hepatocyte CLint (metabolic stability; rat, hepatocytes): 29 µL/min/10⁶ cells
CCNCCCNC/C=C\CNCCCNCC — clearance (human, plasma; intravenous, 150 mg, patients, infusion): 5910 mL/min
